The values that follow come from paper PMC2659760 (The Journal of organic chemistry, 2009).

Structures are written as SMILES. Entries after “also recorded” stand apart in the source; their conditions may differ. Like-named read-outs stand apart in the source and are kept apart here.

The target of series [1] is T1, Pichia pastoris lysyl oxidase (PPLO) (Komagataella pastoris, UniProt Q96X16).
T1 sequence (Q96X16 19-787): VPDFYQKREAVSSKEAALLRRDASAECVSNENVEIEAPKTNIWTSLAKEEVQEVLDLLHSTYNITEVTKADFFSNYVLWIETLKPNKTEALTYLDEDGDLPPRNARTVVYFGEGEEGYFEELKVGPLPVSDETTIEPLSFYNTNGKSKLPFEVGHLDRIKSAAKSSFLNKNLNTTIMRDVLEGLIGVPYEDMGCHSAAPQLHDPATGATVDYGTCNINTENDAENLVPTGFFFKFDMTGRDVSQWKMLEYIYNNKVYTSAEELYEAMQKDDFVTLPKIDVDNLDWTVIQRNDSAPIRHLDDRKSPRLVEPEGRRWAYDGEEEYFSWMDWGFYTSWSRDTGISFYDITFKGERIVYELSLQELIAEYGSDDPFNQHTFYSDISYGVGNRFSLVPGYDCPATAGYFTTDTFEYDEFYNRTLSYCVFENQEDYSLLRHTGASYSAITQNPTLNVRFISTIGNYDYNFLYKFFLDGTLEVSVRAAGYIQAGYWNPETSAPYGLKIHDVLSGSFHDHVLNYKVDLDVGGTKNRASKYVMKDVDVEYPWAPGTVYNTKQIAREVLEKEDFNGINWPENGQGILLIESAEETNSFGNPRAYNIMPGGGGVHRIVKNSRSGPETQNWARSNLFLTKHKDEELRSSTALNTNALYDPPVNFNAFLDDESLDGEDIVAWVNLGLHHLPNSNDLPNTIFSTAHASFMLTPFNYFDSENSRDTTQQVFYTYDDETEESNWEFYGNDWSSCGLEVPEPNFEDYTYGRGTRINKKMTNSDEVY
In words: Selectivity: initial oxidation velocity with PPLO. In kind it is biochemical. The conditions noted are these: for V0: 30 °C, 250 nm. The procedure, abridged:
(§1)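 Purified enzyme was diluted into 20 µM fluorogenic amine substrate in 0.1 M pH 7.2 phosphate buffer, or into 5 mM benzylamine in 50 mM pH 7.2 phosphate buffer, at 30 °C. Absorbance at 250 nm was followed for 30 s. Slopes were converted to nM s−1 using extinction coefficients of the aldehyde products at 250 nm.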

Series [2] has as its target T2, BPAO (Bos taurus, UniProt Q29437).
T2 sequence (Q29437 17-762): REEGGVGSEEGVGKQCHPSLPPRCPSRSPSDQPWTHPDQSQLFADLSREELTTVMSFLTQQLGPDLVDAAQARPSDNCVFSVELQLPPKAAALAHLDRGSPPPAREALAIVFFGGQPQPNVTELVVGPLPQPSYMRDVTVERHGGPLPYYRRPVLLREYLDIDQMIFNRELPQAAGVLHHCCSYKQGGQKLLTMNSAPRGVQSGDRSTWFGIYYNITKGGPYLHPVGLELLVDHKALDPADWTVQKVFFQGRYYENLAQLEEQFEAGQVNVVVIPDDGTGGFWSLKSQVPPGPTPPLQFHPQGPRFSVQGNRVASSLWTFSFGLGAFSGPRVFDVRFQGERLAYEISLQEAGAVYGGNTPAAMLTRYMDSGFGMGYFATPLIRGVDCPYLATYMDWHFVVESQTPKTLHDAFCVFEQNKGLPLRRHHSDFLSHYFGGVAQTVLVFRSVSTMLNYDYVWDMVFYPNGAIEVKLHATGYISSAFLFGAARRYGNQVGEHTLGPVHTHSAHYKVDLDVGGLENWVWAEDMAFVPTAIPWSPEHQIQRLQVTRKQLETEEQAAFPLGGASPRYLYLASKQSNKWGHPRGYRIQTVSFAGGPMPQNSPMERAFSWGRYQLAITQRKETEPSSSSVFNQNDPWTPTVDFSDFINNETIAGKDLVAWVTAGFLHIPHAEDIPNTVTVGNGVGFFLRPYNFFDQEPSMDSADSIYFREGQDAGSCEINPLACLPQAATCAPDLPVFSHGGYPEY
In words: Selectivity: initial oxidation velocity with BPAO. The following applies: for V0: 30 °C, 250 nm. Type of series: biochemical, bovine. In outline:
as §1

Series [3] concerns rat liver monoamine oxidase (MAO-B). In words: Selectivity: initial oxidation velocity with rat liver MAO-B. Type of series: biochemical. The following applies: for V0: 30 °C, 250 nm, rat liver mitochondria. The procedure, abridged: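 MAO-B source: isolated rat liver mitochondria, protein by biuret (BSA standard). Thawed suspension in mannitol/sucrose/MOPS pH 7.4 diluted with 0.1 M pH 7.2 phosphate containing 0.25% Triton X-100, warmed to 30 °C. Aliquot added to 20 µM test amine (0.1 M phosphate) or 5 mM benzylamine (50 mM phosphate). A250 followed 30 s at 30 °C; rates via extinction coefficients.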

In series [4] the target is T3, bovine plasma amine oxidase (BPAO) (Bos taurus, UniProt Q29437).
T3 sequence (Q29437 17-762): T2 sequence (Q29437 17-762)
In words: Substrate activity with BPAO. In kind it is biochemical. The conditions noted are these: kcat/Km relative to BA = 1.

For series [5], the target named is Arthrobacter globiformis amine oxidase (AGAO) (Arthrobacter globiformis, UniProt P46881). Kind of series: Selectivity: initial oxidation velocity with AGAO. Type of series: biochemical. The following applies: for V0: 30 °C, 250 nm. In outline:
as §1

The target of series [6] is T4, porcine kidney diamine oxidase (pkDAO) (Sus scrofa, UniProt Q9TRC7).
T4 sequence (Q9TRC7 25-755): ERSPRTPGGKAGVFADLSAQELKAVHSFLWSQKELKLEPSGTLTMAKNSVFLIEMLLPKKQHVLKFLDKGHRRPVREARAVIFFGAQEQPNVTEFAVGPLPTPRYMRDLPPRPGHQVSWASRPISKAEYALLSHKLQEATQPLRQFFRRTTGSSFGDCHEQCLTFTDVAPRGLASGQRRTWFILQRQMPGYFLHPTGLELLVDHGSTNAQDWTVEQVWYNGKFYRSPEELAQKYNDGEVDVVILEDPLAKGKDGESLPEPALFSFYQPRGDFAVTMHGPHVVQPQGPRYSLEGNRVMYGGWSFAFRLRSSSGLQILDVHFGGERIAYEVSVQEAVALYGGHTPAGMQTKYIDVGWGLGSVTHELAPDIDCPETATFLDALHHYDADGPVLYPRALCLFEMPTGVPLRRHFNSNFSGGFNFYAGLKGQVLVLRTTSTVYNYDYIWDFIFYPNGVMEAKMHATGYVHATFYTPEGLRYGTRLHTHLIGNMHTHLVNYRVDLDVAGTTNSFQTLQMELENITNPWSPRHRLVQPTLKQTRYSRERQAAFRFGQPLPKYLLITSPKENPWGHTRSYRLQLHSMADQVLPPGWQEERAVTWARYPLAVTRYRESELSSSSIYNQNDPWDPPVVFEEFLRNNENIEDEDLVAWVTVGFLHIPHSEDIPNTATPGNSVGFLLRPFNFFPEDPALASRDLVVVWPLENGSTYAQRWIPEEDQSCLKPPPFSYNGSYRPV
In words: Selectivity: initial oxidation velocity with pkDAO. In kind it is biochemical. The conditions noted are these: for V0: 37 °C, 250 nm. In outline: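 Porcine kidney DAO (from 10 mg/mL stock) in 0.1 M pH 7.2 phosphate buffer, equilibrated at 37 °C. Test amine (final 20 µM) or p-xylylenediamine (final 1.5 mM) was added. Absorbance at 250 nm was read for 30 s at 37 °C. Rates were computed using a literature extinction coefficient for p-(aminomethyl)benzaldehyde.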

Series [7] in a line: Solubility. Type of series: physicochemical.
Series [8] deals with T2, BPAO. In words: Inhibition of BPAO evaluated with the new fluorometric assay. Type of series: biochemical, bovine. In outline:
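BPAO (50 nM) in 0.1 M pH 7.2 phosphate buffer, held 5 min at 2 °C, then given test inhibitor (final 1–10 µM; repeat at 30 °C with 0.125–2 µM). Aliquots taken over time and assayed at 30 °C: 10 µM fluorogenic amine substrate, emission 453 nm (λex 350 nm), 30 s. Residual activity relative to an inhibitor-free control; t1/2 per concentration fed Kitz–Wilson plot.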

The target of series [9] is T2, BPAO. The conditions noted are these: ref 8d, cited from earlier work.
[10] abbreviates: BA 5 mM in 50 mM pH 7.2 phosphate buffer.
Setting [11] is: 12 20 µM in 0.1 M pH 7.2 phosphate buffer.

Regarding `NCc1ccccc1` [BA, benzylamine, reference compound], the V0 in series [1] (setting [10]) came to 67.2 nM/s; in [2] (setting [10]), 82.8 nM/s; in series [3] (setting [10]), 103.1 nM/s; in series [5] (setting [10]), 54.7 nM/s. The relative activity in [4] (UV-vis spectrophotometry) was 1.

In [6] (PXDA 1.5 mM in 0.1 M pH 7.2 phosphate buffer), `NCc1ccc(CN)cc1` [PXDA, p-xylylenediamine, reference compound] yielded a V0 of 51.8 nM/s.

For the compound `COc1ccc2cc(CN)ccc2c1.Cl` [compound 1, 6-Methoxy-2-naphthalenemethaneamine hydrochloride], the relative activity in series [4] (UV-vis spectrophotometry) and in [4] (fluorescence spectrophotometry) was 2.2 each time. Besides, the “solubility (in words)” value in series [7] is on record as “poor solubility; also recorded: poorly soluble”.

With `Cl.Cl.NCCOc1ccc2cc(CN)ccc2c1` [compound 9, 2-(6-(Aminomethyl)naphthalen-2-yloxy)ethylamine dihydrochloride], the relative activity in [4] (fluorescence spectrophotometry) is given as 2.9×10^2.

In the case of `CNCCOc1ccc2cc(CN)ccc2c1.Cl.Cl` [compound 10, (2-(6-(Aminomethyl)naphthalen-2-yloxy)ethyl)methylamine dihydrochloride], the relative activity in [4] (fluorescence spectrophotometry) is reported as 1.5×10^3.

For `CN(C)CCOc1ccc2cc(CN)ccc2c1.Cl.Cl` [compound 11, (2-(6-(Aminomethyl)naphthalen-2-yloxy)ethyl)dimethylamine dihydrochloride], the relative activity in series [4] (fluorescence spectrophotometry) is 3.1×10^3.

As for `C[N+](C)(C)CCOc1ccc2cc(CN)ccc2c1.Cl.[Cl-]` [compound 12, (2-(6-(Aminomethyl)naphthalen-2-yloxy)ethyl)trimethylammonium chloride hydrochloride], the “substrate activity with pkDAO (in words)” value in [6] was “no significant substrate activity”; in series [6] (listed as ANETA), “not a substrate”. The V0 in [6] (setting [11]) was determined as 1.0 nM/s; in series [1] (setting [11]), 24.8 nM/s; in [2] (setting [11]), 62.3 nM/s; in series [3] (setting [11]) it was 0.6 nM/s; in series [5] (setting [11]), 1.3 nM/s. In addition, the “substrate activity with PPLO (in words)” value in series [1] (compared with BPAO) was “comparable rate”. The entries for the “substrate activity with BPAO (in words)” value in [2] and in series [2] (listed as ANETA) were “metabolized quickly” and “good substrate”, respectively. The figures for the “substrate activity with MAO-B (in words)” value in series [3] and in series [3] (listed as ANETA) were “no significant substrate activity” and “not a substrate”, respectively. Moreover, the relative activity in series [4] (fluorescence spectrophotometry) is given as 5.4×10^3. In series [5], the “substrate activity with AGAO (in words)” value is given as “no significant substrate activity”.

As to `C=C=CCN` [compound 29, 1-Amino-2,3-butadiene], the “slope of the Kitz and Wilson plot” value in [8] (inactivation at 2 °C, BPAO 50 nM) was 10.8; in series [9] (BA assay, 2 °C), 10.2. Moreover, the IC50 in [8] (read-out: 5 min IC50, 30 °C) was 250 nM; in [8] (read-out: 10 min IC50, 30 °C), 125 nM; in series [9] (read-out: 5 min IC50, BA assay with 1 µM BPAO, previous estimation) it was 1250 nM.

What is called IC50 is the concentration that inhibits the measured activity by half.
